Values after ≈ are worked out from the molar mass of the structure shown.
Experiments:
Klebsiella aerogenes = test: Minimum inhibitory concentration of compound against Enterobacter aerogenes delta 220; format: functional
Klebsiella pneumoniae = test: Minimum inhibitory concentration of compound against Klebsiella pneumoniae delta 217; format: functional
Escherichia coli [1] = test: Antibacterial activity againist Escherichia coli 120 infected NMRI mice after peroral administration; format: functional; conditions: po
Method in brief: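 ED50 in NMRI mice infected intraperitoneally with E. coli 120; compound given orally immediately and 5 h after infection.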

Neisseria gonorrhoeae [2] = test: Minimum inhibitory concentration of compound against Neisseria gonorrhoeae AS 7720; format: functional
Method in brief: (§1)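 Agar dilution on Kellogg agar, 10⁶ colony forming units, incubated 20 h at 36 °C in 5% CO₂; MIC is the lowest concentration giving no visible growth.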

Proteus mirabilis = test: Minimum inhibitory concentration against Proteus mirabilis delta 89; format: functional
Salmonella typhimurium = test: Minimum inhibitory concentration of compound against Salmonella Typhimurium delta 119; format: functional, Salmonella enterica subsp. enterica serovar Typhimurium; conditions: Salmonella enterica
Neisseria gonorrhoeae [3] = test: Minimum inhibitory concentration of compound against Neisseria gonorrhoeae W2; format: functional; method in brief: as §1
Escherichia coli [4] = test: Minimum inhibitory concentration of compound against Escherichia coli delta 120; format: functional

MIC (Klebsiella aerogenes) [µg/mL] | MIC (Klebsiella pneumoniae) [µg/mL] | MIC (Neisseria gonorrhoeae [2]) [µg/mL] | MIC (Proteus mirabilis) [µg/mL] | MIC (Salmonella typhimurium) [µg/mL] | MIC (Neisseria gonorrhoeae [3]) [µg/mL] | MIC (Escherichia coli [4]) [µg/mL] | Compound | ED50 (Escherichia coli [1]) [mg/kg]
6.25 (≈ 21.8 µM) | 0.78 (≈ 2.73 µM) | 1 (≈ 3.49 µM) | 1.56 (≈ 5.45 µM) | 1.56 (≈ 5.45 µM) | 1 (≈ 3.49 µM) | 6.25 (≈ 21.8 µM) | Cc1cc2c(s1)B(O)N(S(=O)(=O)CC(C)C)N=C2 | 5
12.5 (≈ 35.6 µM) | 1.56 (≈ 4.44 µM) | 2 (≈ 5.7 µM) | 6.25 (≈ 17.8 µM) | 1.56 (≈ 4.44 µM) | 2 (≈ 5.7 µM) | 12.5 (≈ 35.6 µM) | CC(C)CS(=O)(=O)N1N=Cc2sc(Br)cc2B1O | 73
> 50 | 50 (≈ 132 µM) |  | 50 (≈ 132 µM) | > 50 |  | > 50 | Cc1ccc(S(=O)(=O)N2N=Cc3c(ccn3Cc3ccccc3)B2O)cc1 | > 600
25 (≈ 58.4 µM) | 3.12 (≈ 7.29 µM) | 1 (≈ 2.34 µM) | 3.12 (≈ 7.29 µM) | 3.12 (≈ 7.29 µM) | 1 (≈ 2.34 µM) | 25 (≈ 58.4 µM) | CC(=O)Nc1ccc(S(=O)(=O)N2N=Cc3sc(Br)cc3B2O)cc1 | 55
25 (≈ 96.8 µM) | 1.56 (≈ 6.04 µM) | 8 (≈ 31 µM) | 25 (≈ 96.8 µM) | 3.12 (≈ 12.1 µM) | 8 (≈ 31 µM) | 6.25 (≈ 24.2 µM) | CCCS(=O)(=O)N1N=Cc2sccc2B1O | 28
25 (≈ 79.3 µM) | 1.56 (≈ 4.95 µM) | 2 (≈ 6.35 µM) | 0.39 (≈ 1.24 µM) | 3.12 (≈ 9.9 µM) | 8 (≈ 25.4 µM) | 6.25 (≈ 19.8 µM) | Cc1ccc2c(c1)C=NN(S(=O)(=O)c1ccc(N)cc1)B2O | 5
25 (≈ 87.2 µM) | 1.56 (≈ 5.44 µM) | 2 (≈ 6.98 µM) | 2.5 (≈ 8.72 µM) | 3.12 (≈ 10.9 µM) | 2 (≈ 6.98 µM) | 10 (≈ 34.9 µM) | CCCS(=O)(=O)N1N=Cc2cc(Cl)ccc2B1O | 14
> 50 | > 50 |  | 50 (≈ 130 µM) | > 50 |  | > 50 | Cc1ccc(S(=O)(=O)N2N=Cc3scc(Br)c3B2O)cc1 | > 300
> 50 | 12.5 (≈ 49.4 µM) | > 8 | 50 (≈ 198 µM) | 50 (≈ 198 µM) | > 8 | > 50 | CN(C)S(=O)(=O)N1N=Cc2ccccc2B1O | 57
> 50 | 6.25 (≈ 16.5 µM) | 2 (≈ 5.28 µM) | 12.5 (≈ 33 µM) | 6.25 (≈ 16.5 µM) | 8 (≈ 21.1 µM) | 50 (≈ 132 µM) | Cc1ccc(S(=O)(=O)N2N=Cc3ccc(Br)cc3B2O)cc1 | ~30
> 50 | 50 (≈ 109 µM) | 0.5 (≈ 1.09 µM) | 6.25 (≈ 13.6 µM) | 50 (≈ 109 µM) | 2 (≈ 4.36 µM) | > 50 | O=S(=O)(c1cc(Cl)c(Cl)cc1Cl)N1N=Cc2oc(Br)cc2B1O | > 300
25 (≈ 65.8 µM) | 1.56 (≈ 4.1 µM) | 1 (≈ 2.63 µM) | 0.78 (≈ 2.05 µM) | 3.12 (≈ 8.21 µM) | 2 (≈ 5.26 µM) | 10 (≈ 26.3 µM) | Nc1ccc(S(=O)(=O)N2N=Cc3cc(Br)ccc3B2O)cc1 | 16
 |  |  |  | > 50 |  | > 50 | Cc1ccc(S(=O)(=O)N2N=Cc3ccc(F)cc3B2O)cc1 | ~250
50 (≈ 159 µM) | 1.56 (≈ 4.97 µM) | 1 (≈ 3.18 µM) | 3.12 (≈ 9.93 µM) | 3.12 (≈ 9.93 µM) | 8 (≈ 25.5 µM) | 12.5 (≈ 39.8 µM) | Cc1ccc(S(=O)(=O)N2N=Cc3cc(C)ccc3B2O)cc1 | ~15
> 50 | > 50 |  | 25 (≈ 61.4 µM) | > 50 |  | > 50 | O=S(=O)(c1cc(Cl)c(Cl)cc1Cl)N1N=Cc2c(F)cccc2B1O | > 300
25 (≈ 63.8 µM) | 1.25 (≈ 3.19 µM) | 0.5 (≈ 1.28 µM) | 1.25 (≈ 3.19 µM) | 6.25 (≈ 16 µM) | 1 (≈ 2.55 µM) | 25 (≈ 63.8 µM) | CC(=O)Nc1ccc(S(=O)(=O)N2N=Cc3cc(C)ccc3B2O)c(Cl)c1 | 16
> 50 | 6.25 (≈ 16.5 µM) | 1 (≈ 2.64 µM) | 1.56 (≈ 4.12 µM) | 6.25 (≈ 16.5 µM) | 2 (≈ 5.28 µM) | 25 (≈ 66 µM) | Cc1ccc(S(=O)(=O)N2N=Cc3cc(Br)ccc3B2O)cc1 | ~40
25 (≈ 64.9 µM) | 1.56 (≈ 4.05 µM) | 0.5 (≈ 1.3 µM) | 1.56 (≈ 4.05 µM) | 3.12 (≈ 8.1 µM) | 2 (≈ 5.19 µM) | 6.25 (≈ 16.2 µM) | Cc1ccc(S(=O)(=O)N2N=Cc3sc(Br)cc3B2O)cc1 | ~15
 |  |  |  | 50 (≈ 143 µM) |  | > 50 | O=[N+]([O-])c1ccc(S(=O)(=O)N2N=Cc3c(F)cccc3B2O)cc1 | ~100

MIC (Klebsiella aerogenes) [µg/mL] | MIC (Klebsiella pneumoniae) [µg/mL] | MIC (Neisseria gonorrhoeae [2]) [µg/mL] | MIC (Proteus mirabilis) [µg/mL] | MIC (Salmonella typhimurium) [µg/mL] | MIC (Neisseria gonorrhoeae [3]) [µg/mL] | MIC (Escherichia coli [4]) [µg/mL] | Compound | ED50 (Escherichia coli [1]) [mg/kg]
 |  |  |  | > 50 |  | > 50 | CC1=NN(S(=O)(=O)c2ccc(C)cc2)B(O)c2ccccc21 | ~100
12.5 (≈ 38.7 µM) | 3.12 (≈ 9.66 µM) | 2 (≈ 6.19 µM) | 6.25 (≈ 19.3 µM) | 3.12 (≈ 9.66 µM) | 2 (≈ 6.19 µM) | 12.5 (≈ 38.7 µM) | CCS(=O)(=O)N1N=Cc2sc(Br)cc2B1O | 
 |  |  |  | > 50 |  | > 50 | Cc1ccc(S(=O)(=O)N2N=Cc3cc(N(C)C)ccc3B2O)cc1 | > 300
 |  |  |  | > 50 |  | > 50 | Cc1ccc(S(=O)(=O)N2N=Cc3c(Cl)cc(N(C)C)cc3B2O)cc1 | > 300
 |  |  |  | > 50 |  | > 50 | CC(=O)Nc1ccc2c(c1)B(O)N(S(=O)(=O)c1ccc(C)cc1)N=C2 | > 300
 |  |  |  | > 50 |  | > 50 | Cc1ccc(S(=O)(=O)N2N=Cc3c(Br)cccc3B2O)cc1 | > 100
> 50 | > 50 |  | > 50 | > 50 |  | > 50 | Cc1ccc(S(=O)(=O)N2N=Cc3c(C)ccc(C)c3B2O)cc1 | > 600
 |  |  |  | > 50 |  | > 50 | Cc1ccc(S(=O)(=O)N2N=Cc3ccc(O)cc3B2O)cc1 | ~300
> 50 | 50 (≈ 159 µM) |  | 50 (≈ 159 µM) | > 50 |  | > 50 | Cc1ccc(S(=O)(=O)N2N=Cc3cc(N)ccc3B2O)cc1 | > 300
> 50 | 6.25 (≈ 23.4 µM) | 8 (≈ 29.9 µM) | 6.25 (≈ 23.4 µM) | 12.5 (≈ 46.8 µM) | 8 (≈ 29.9 µM) | > 50 | Cc1ccc2c(c1)C=NN(S(=O)(=O)N(C)C)B2O | 
 |  |  |  | > 50 |  | > 50 | Cc1ccc(S(=O)(=O)N2N=C(c3ccccc3)c3ccccc3B2O)cc1 | > 300
 |  |  |  | > 50 |  | > 50 | Cc1ccc(S(=O)(=O)N2N=Cc3cc(Cl)c(Cl)cc3B2O)cc1 | > 100
 |  |  |  | > 50 |  | > 50 | Cc1ccc(S(=O)(=O)N2N=Cc3ccc(N(C)C)cc3B2O)cc1 | 100
 |  |  |  | > 50 |  | > 50 | CS(=O)(=O)N1N=Cc2ccccc2B1O | 
 |  |  |  | > 50 |  | > 50 | Cc1ccc(S(=O)(=O)N2N=Cc3c(Cl)cccc3B2O)cc1 | ~100
> 50 | 50 (≈ 144 µM) |  | 10 (≈ 28.9 µM) | > 50 |  | > 50 | Cc1cc(C)c(S(=O)(=O)N2N=Cc3c(F)cccc3B2O)c(C)c1 | > 100
 |  |  |  | > 50 |  | > 50 | Cc1ccc(S(=O)(=O)N2N=Cc3ccc(C(=O)O)cc3B2O)cc1 | 
 |  |  |  | > 50 |  | > 50 | Cc1ccc(S(=O)(=O)N2N=Cc3c(ccn3C)B2O)cc1 | > 300
 |  |  |  | > 50 |  | > 50 | Cc1ccc(S(=O)(=O)N2N=Cc3c(Cl)cc(Cl)cc3B2O)cc1 | > 100
